Our source for the IC50 values is BindingDB's records for doi:10.1021/np800732n (National Cancer Institute-Frederick, 2010).

Transcription factor Jun, sequence (P05412 whole entry): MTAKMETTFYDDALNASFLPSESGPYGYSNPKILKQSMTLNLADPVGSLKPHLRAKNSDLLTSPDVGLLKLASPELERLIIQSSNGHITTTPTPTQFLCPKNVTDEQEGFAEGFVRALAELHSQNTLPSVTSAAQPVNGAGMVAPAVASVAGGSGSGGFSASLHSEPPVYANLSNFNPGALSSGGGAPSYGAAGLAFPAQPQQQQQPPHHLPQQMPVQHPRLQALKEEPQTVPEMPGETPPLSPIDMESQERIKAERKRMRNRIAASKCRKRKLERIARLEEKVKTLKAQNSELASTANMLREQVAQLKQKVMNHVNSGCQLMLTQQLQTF

For this experiment, the target named is Transcription factor Jun (Homo sapiens, UniProt P05412). The experiment in a line: Inhibition of TPA-induced AP1 transfected in HEK293 cells assessed as inhibition of […] reporter activity treated 1 hr before TPA stimulation measured after 18 hrs by luciferase reporter gene assay. The procedure, abridged:
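HEK293 cells were grown in DMEM with 10% FBS at 37 °C and 5% CO2. They were transiently transfected with a luciferase reporter (0.1 µg/well); reporters were AP-1 (four TRE consensus copies from GCN4), NF-κB (five responsive-element copies) or SRE. After 24 h, medium went to DMEM with 0.2% FBS. Cells were pretreated 1 h with compound or DMSO, then given TPA 10 ng/mL for 18 h. Firefly luciferase was read from passive-lysis lysates, TPA alone = 100%, in quadruplicate.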
As for `CCC(C)C(=O)O[C@H]1C(=O)O[C@@H]2C[C@H]3C(C)CC(=O)C(=O)[C@]3(C)[C@H]3[C@]4(O)OC[C@]32[C@@H]1[C@@H](C)[C@H]4O` (stereo partly drawn), the IC50 was determined as 32 nM.

Regarding `CC(C)=CC(=O)O[C@@H]1[C@H]2C(C)=C[C@H](O)[C@@H](O)[C@]2(C)[C@H]2[C@]3(O)OC[C@@]24[C@@H]1OC(=O)C[C@H]4[C@@H](C)[C@H]3O` [6R-senecionylchaparrin], the IC50 is 71 nM.

Consider `CC[C@](C)(O)C(=O)O[C@H]1C(=O)O[C@@H]2C[C@H]3C(C)CC(=O)C(=O)[C@]3(C)[C@H]3[C@@]4(O)OC[C@]32[C@@H]1[C@@H](C)[C@H]4O` (stereo partly drawn) [NSC-14975], for which the IC50 came out at 40 nM.
